From ChEMBL document CHEMBL1150430, “Flavonoids for controlling starch digestion: structural requirements for inhibiting human alpha-amylase” (J Med Chem, 2008)

Key:
[1] = target: T1, Alpha-amylase 1A (Homo sapiens) (UniProt P0DUB6); test: (§1) Inhibition of human salivary alpha-amylase; details: concentration not given here
T1 sequence (whole entry): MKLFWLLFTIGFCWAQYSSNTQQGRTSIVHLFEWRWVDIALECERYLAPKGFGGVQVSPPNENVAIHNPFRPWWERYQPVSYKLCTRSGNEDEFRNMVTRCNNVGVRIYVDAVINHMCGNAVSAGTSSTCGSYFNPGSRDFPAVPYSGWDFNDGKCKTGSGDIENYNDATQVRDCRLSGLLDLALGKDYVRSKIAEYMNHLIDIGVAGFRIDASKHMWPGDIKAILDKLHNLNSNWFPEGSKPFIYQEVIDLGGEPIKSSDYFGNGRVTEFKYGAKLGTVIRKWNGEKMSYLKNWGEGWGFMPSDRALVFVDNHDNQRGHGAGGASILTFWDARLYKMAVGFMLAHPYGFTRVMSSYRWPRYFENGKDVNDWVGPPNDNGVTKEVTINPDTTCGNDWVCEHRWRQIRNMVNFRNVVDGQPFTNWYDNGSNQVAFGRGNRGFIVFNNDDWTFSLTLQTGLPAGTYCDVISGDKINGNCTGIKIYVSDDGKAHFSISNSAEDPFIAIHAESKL
Outline: (§2)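 Human salivary α-amylase (type IX-A), diluted in water on the day of use, preincubated 30 min with test compound in 50 mM NaH2PO4/50 mM NaCl/0.5 mM CaCl2/0.1% BSA, pH 6.0 (DMSO stocks). Reducing sugar by Nelson-Somogyi, A540; IC50 and maximum % inhibition.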

[2] = target: T2, Alpha-amylase 1A (Homo sapiens, UniProt P0DUB6); test: as §1; outline: as §2
T2 sequence (P0DUB6 whole entry): T1 sequence (whole entry)

SMILES	inhibition [1]	IC50 [2]
O=c1cc(-c2ccc(O)cc2)oc2cc(O)c(O)c(O)c12 [SCUTELLAREIN]	98.4%	9.64 µM
O=c1c(-c2ccc(O)cc2)coc2cc(O)ccc12	23.3%	
O=c1c(O)c(-c2ccc(O)c(O)c2)oc2cc(O)ccc12 [FISETIN]	85.6%	19.6 µM
COc1cc(-c2oc3cc(O)cc(O)c3c(=O)c2O)ccc1O	35.4%	
O=C1C[C@@H](c2ccc(O)cc2)Oc2cc(O)cc(O)c21	26.8%	
O=c1c(O)c(-c2ccc(O)cc2)oc2cc(O)cc(O)c12	34.5%	
COc1cc(O)c2c(=O)c(O)c(-c3ccc(O)c(O)c3)oc2c1	8.1%	
COc1cc(O)c2c(=O)cc(-c3ccc(O)cc3)oc2c1	17.5%	
COc1ccc(-c2cc(=O)c3c(O)cc(O)cc3o2)cc1	14.1%	
O=c1c(-c2ccc(O)cc2)coc2cc(O)cc(O)c12	25.1%	
Oc1cc(O)c2c(c1)O[C@H](c1ccc(O)c(O)c1)[C@@H](O)C2	13.1%	
O=c1cc(-c2ccc(O)c(O)c2)oc2cc(O)cc(O)c12 [LUTEOLIN]	88.8%	18.4 µM
O=c1c(O)c(-c2cc(O)c(O)c(O)c2)oc2cc(O)cc(O)c12 [MYRICETIN]	79%	30.2 µM
COc1ccc(-c2cc(=O)c3c(O)cc(O)cc3o2)cc1O	19.2%	
Oc1cc(O)c2c(c1)O[C@H](c1ccc(O)c(O)c1)[C@H](O)C2	10.3%	
C[C@H]1O[C@H](O[C@H]2[C@H](O)[C@@H](O)[C@@H](O[C@H]3[C@H](O)[C@@H](O)[C@H](O)O[C@@H]3CO)O[C@@H]2CO)[C@H](O)[C@@H](O)[C@@H]1N[C@H]1C=C(CO)[C@@H](O)[C@H](O)[C@H]1O	99.2%	
O=c1c(O)c(-c2ccc(O)c(O)c2)oc2cc(O)cc(O)c12 [QUERCETIN]	82.1%	21.4 µM
O=c1c(O)c(-c2ccc(O)c(O)c2)oc2cc(O)c(O)c(O)c12 [QUERCETAGETIN]	97.6%	10.2 µM
COc1ccc([C@@H]2CC(=O)c3c(O)cc(O)cc3O2)cc1O	39.8%	
